Experimental data published in ChEMBL document CHEMBL4706717, “Covalent Occlusion of the RORγt Ligand Binding Pocket Allows Unambiguous Targeting of an Allosteric Site” (ACS Med Chem Lett, 2021).
Active and inactive are the calls of the source. The rule behind the calls is not given here.

How the values were obtained:
[1] = biological target: T1, Peroxisome proliferator-activated receptor gamma (Homo sapiens) (UniProt P37231); assay: Binding affinity to PPARgamma (unknown origin)
T1 sequence (whole entry): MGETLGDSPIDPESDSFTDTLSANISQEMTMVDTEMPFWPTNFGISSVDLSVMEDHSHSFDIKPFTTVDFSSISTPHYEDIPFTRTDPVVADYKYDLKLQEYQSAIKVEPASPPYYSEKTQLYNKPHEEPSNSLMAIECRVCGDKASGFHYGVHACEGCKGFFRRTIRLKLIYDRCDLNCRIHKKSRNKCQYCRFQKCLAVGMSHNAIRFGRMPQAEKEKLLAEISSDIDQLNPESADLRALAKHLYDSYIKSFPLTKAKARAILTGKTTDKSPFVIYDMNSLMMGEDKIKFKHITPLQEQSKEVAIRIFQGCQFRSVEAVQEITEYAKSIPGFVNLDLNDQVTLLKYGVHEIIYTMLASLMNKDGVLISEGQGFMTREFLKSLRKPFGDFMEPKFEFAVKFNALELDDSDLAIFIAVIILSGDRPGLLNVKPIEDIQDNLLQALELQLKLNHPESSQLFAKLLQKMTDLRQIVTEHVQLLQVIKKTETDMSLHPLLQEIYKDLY

[2] = biological target: T2, Nuclear receptor ROR-gamma (Homo sapiens) (UniProt P51449); settings: filed as inverse agonist, dose 10.0 µM
T2 sequence (whole entry): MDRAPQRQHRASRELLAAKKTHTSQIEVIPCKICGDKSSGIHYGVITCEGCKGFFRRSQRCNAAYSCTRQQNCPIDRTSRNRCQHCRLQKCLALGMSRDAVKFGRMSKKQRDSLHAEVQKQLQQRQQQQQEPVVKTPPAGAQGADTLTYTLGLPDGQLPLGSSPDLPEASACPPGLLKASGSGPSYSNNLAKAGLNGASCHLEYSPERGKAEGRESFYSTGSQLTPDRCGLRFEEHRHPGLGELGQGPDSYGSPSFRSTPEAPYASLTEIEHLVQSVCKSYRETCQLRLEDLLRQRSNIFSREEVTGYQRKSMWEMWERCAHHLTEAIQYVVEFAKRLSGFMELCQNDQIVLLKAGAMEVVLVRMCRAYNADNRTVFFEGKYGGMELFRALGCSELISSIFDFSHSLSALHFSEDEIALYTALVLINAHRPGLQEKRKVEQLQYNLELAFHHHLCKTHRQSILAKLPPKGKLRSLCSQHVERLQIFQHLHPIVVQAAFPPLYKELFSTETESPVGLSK

[3] = biological target: T3, Nuclear receptor ROR-gamma (Homo sapiens, UniProt P51449); assay: Orthosteric inverse agonist activity at recombinant human N-terminal His6-tagged RORgammat ligand binding domain (265 to 518 residues) expressed in Escherichia coli BL21 (DE3) assessed as reduction in coactivator, N-terminal biotinylated SRC-1 box2 peptide recruitment incubated for 60 mins by TR-FRET assay
T3 sequence (P51449 whole entry): T2 sequence (whole entry)

Homo sapiens = organism: Homo sapiens; assay: Binding affinity to recombinant human N-terminal His6-tagged RORgammat ligand binding domain (265 to 507 residues) Cys320Ala mutant expressed in Escherichia coli BL21 (DE3) incubated for overnight by Q-TOF-MS analysis
Summary of the method: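 Ligation of His6-RORγt LBD (residues 265-507, used for mutagenesis work) at 20 μM with 5-10 eq probe in 50 mM TRIS (pH 5.3-5.8), 50 mM NaCl, 5 mM CHAPS, 0.1% BSA, continuous mixing overnight at 4°C or RT; LC-MS Q-TOF, deconvoluted spectra; percent ligation from ratio of mass peaks.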

[4] = biological target: T2, Nuclear receptor ROR-gamma (Homo sapiens); settings: filed as inverse agonist, dose 10.0 µM; remark: listed apart in the source
[5] = biological target: T2, Nuclear receptor ROR-gamma (Homo sapiens); assay: (§1) Orthosteric agonist activity at GW9662-ligated recombinant human N-terminal His6-tagged RORgammat ligand binding domain (265 to 518 residues) expressed in Escherichia coli BL21 (DE3) assessed as increase in coactivator, N-terminal biotinylated SRC-1 box2 peptide recruitment in presence of GW9662 incubated for 60 mins by TR-FRET assay
Summary of the method: (§2)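 Dose response: probe and His6-RORγt LBD (265-518, 20 μM) co-titrated (1.4x series, top 10 eq, 200 μM) in pH 5.8 TRIS/NaCl/CHAPS/BSA buffer overnight (4°C or RT per compound). Then 100 nM LBD, 100 nM biotin-SRC-1 box2, Tb anti-His, d2-streptavidin in HEPES pH 7.5, 150 mM NaCl, 5 mM DTT, 0.1% BSA, 0.1 mM CHAPS, 1% DMSO; top probe 1 μM; 60 min RT; 665/620 nm ratio; four-parameter fit; triplicate, ≥2 experiments.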

[6] = biological target: T2, Nuclear receptor ROR-gamma (Homo sapiens); assay: as §1, with “2-chloro-5-nitro-N-(2-(trifluoromethyl)phenyl)benzamide-ligated” for “GW9662-ligated”, “2-chloro-5-nitro-N-(2-(trifluoromethyl)phenyl)benzamide” for “GW9662”; summary of the method: as §2
[7] = biological target: T2, Nuclear receptor ROR-gamma (Homo sapiens); assay: as §1, with “2-chloro-N-(2,6-dimethylphenyl)-5-nitrobenzamide-ligated” for “GW9662-ligated”, “2-chloro-N-(2,6-dimethylphenyl)-5-nitrobenzamide” for “GW9662”; summary of the method: as §2
[8] = biological target: T2, Nuclear receptor ROR-gamma (Homo sapiens); assay: as §1, with “2-chloro-5-nitro-N-o-tolylbenzamide-ligated” for “GW9662-ligated”, “2-chloro-5-nitro-N-o-tolylbenzamide” for “GW9662”; summary of the method: as §2

| SMILES | Activity [1] | also measured |
| --- | --- | --- |
| O=C(Nc1ccccc1)c1cc(Cl)ccc1[N+](=O)[O-] | inactive | – |
| C=CCNC(=O)c1cc([N+](=O)[O-])ccc1Cl | Active | – |
| COc1ccc(NC(=O)c2cc([N+](=O)[O-])ccc2Cl)cc1 | Active | – |
| C[C@H]1O[C@@H](O[C@H]2[C@@H](O)C[C@H](O[C@H]3[C@@H](O)C[C@H](O[C@H]4CC[C@@]5(C)[C@H](CC[C@@H]6[C@@H]5C[C@@H](O)[C@]5(C)[C@@H](C7=CC(=O)OC7)CC[C@]65O)C4)O[C@@H]3C)O[C@@H]2C)C[C@H](O)[C@@H]1O | – | ΔTm [2]: -0.2 °C |
| O=C(Nc1ccccc1)c1cc([N+](=O)[O-])ccc1Cl | – | IC50 [3]: 86 nM; Activity (Homo sapiens): inactive |
| O=C(Nc1ccc([N+](=O)[O-])cc1)c1cc([N+](=O)[O-])ccc1Cl | Active | – |
| O=C(NC1CCCCC1)c1cc([N+](=O)[O-])ccc1Cl | Active | – |
| O=C(NCc1ccccc1)c1cc([N+](=O)[O-])ccc1Cl | Active | – |
| Cc1ccccc1NC(=O)c1cc([N+](=O)[O-])ccc1Cl | Active | IC50 [3]: 77 nM |
| O=C(Nc1ccsc1)c1cc([N+](=O)[O-])ccc1Cl | Active | IC50 [3]: 122 nM |
| O=C(O)c1ccc(NCc2c(-c3c(Cl)cccc3C(F)(F)F)noc2-c2cc[nH]c2)cc1 | – | ΔTm [4]: 2.1 °C |
| CC(C)CCC[C@@H](C)[C@H]1CC[C@H]2[C@@H]3CC=C4C[C@@H](O)CC[C@]4(C)[C@H]3CC[C@]12C | – | Activity [5]: inactive; Activity [6]: inactive; Activity [7]: inactive; Activity [8]: inactive |
| Cc1ccc(NC(=O)c2cc([N+](=O)[O-])ccc2Cl)cc1 | Active | – |
| O=C(c1cc([N+](=O)[O-])ccc1Cl)n1cccc1 | inactive | – |
| Cc1cccc(NC(=O)c2cc([N+](=O)[O-])ccc2Cl)c1 | Active | – |
| CC(C)NC(=O)c1cc([N+](=O)[O-])ccc1Cl | Active | – |
